Results published in ChEMBL document CHEMBL3865803, “Bicyclic octahydrocyclohepta[b]pyrrol-4(1H)one derivatives as novel selective anti-hepatitis C virus agents” (Eur J Med Chem, 2016).

Key:
[1] = Cytotoxicity against human Huh7.5 cells measured after 48 hrs by MTS assay; format: toxicity, cell-based, Huh-7; settings: for CC50 at 48 h: Huh7.5 cells; for Activity: huh-7, 48 h
Outline: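 Parental Huh7.5 cells were treated 12 h after seeding with 8-10 dilutions of compound or DMSO (1% final) for 48 h at 37 °C. Viability was read by MTS bioreduction to formazan. CC50 is the concentration halving the MTS signal, mean ± SD of three independent experiments.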

Hepatitis C virus [2] = experiment: Antiviral activity against HCV genotype 1b infected in human Huh7/Rep-Feo1b replicon cells assessed as inhibition of viral RNA replication at 50 uM measured after 48 hrs by luciferase reporter gene assay relative to control; format: functional, Hepacivirus hominis; settings: Huh-7, 48 h
Outline: (§1)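 Replicon cells (gt1b firefly luciferase; gt2a Renilla luciferase) in DMEM/10% FBS with G418, ~1 × 10^4 cells/well, dosed 12 h after seeding with 50 µM compound or DMSO (1% final) for 48 h at 37 °C. Cells were PBS-washed and luciferase read; % inhibition was taken versus DMSO-treated cells, mean±SD, n=3.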

Hepatitis C virus [3] = experiment: Antiviral activity against HCV genotype 1b infected in human Huh7/Rep-Feo1b replicon cells assessed as inhibition of viral RNA replication measured after 48 hrs by luciferase reporter gene assay; format: functional, cell-based, Hepacivirus hominis; settings: Huh-7, 48 h
Outline: (§2)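 EC50 from concentration-response in replicon cells (gt1b firefly, gt2a Renilla luciferase reporter) maintained with G418. Compound added 12 h post-seeding (~1 × 10^4 cells/well), 48 h exposure, DMSO 1% final. Luciferase was compared with DMSO controls; the value is the mean ± SD of three independent 8-12 point quarter-log dilution series, calculated with CalcuSyn.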

[4] = Selectivity index, ratio of CC50 for human Huh7.5 cells to EC50 for HCV genotype 1b infected in human Huh7/Rep-Feo1b replicon cells; design: species or system Huh-7
Hepatitis C virus [5] = experiment: Antiviral activity against HCV genotype 2a infected in human Huh7.5-FGR-JC1-Rluc2A replicon cells assessed as inhibition of viral RNA replication at 50 uM measured after 48 hrs by luciferase reporter gene assay relative to control; format: functional, Hepacivirus hominis; settings: Huh-7, 48 h; outline: as §1
Hepatitis C virus [6] = experiment: Antiviral activity against HCV genotype 2a infected in human Huh7.5-FGR-JC1-Rluc2A replicon cells assessed as inhibition of viral RNA replication incubated for 48 hrs by luciferase reporter gene assay; format: functional, cell-based, Hepacivirus hominis; settings: Huh-7, 48 h; outline: as §2
[7] = Selectivity index, ratio of CC50 for human Huh7.5 cells to EC50 for HCV genotype 2a infected in human Huh7.5-FGR-JC1-Rluc2A replicon cells; design: species or system Huh-7

Row | SMILES | CC50 at 48 h [1] [µM] | Activity [1] [%] | inhibition at 50 µM (Hepatitis C virus [2]) [%] | EC50 (Hepatitis C virus [3]) [µM] | Ratio CC50/EC50 [4] | inhibition at 50 µM (Hepatitis C virus [5]) [%] | EC50 (Hepatitis C virus [6]) [µM] | Ratio CC50/EC50 [7]
1 | OC1CCCC[C@H]2[C@H]1[C@@H](c1cccc(F)c1)CN2Cc1ccccc1 (mixture of isomers) | 36.9 | 28 | 99 | 2 | 18.4 | 99 | 1.2 | 30.8
2 | CCOC(=O)[C@@H]1C[C@@H]2C(=O)CCCC[C@@H]2N1C(=O)c1ccccc1 (racemic) | > 200 | – | 59 | 14.9 | >13.4 | 95 | 14.3 | >13.9
3 | Cc1ccc(S(=O)(=O)N2[C@H](C(=O)O)C[C@@H]3/C(=N/Nc4ccccc4)CCCC[C@@H]32)cc1 (racemic) | > 200 | – | 25 | – | – | 81 | 26.3 | >7.6
4 | CCOC(=O)[C@@H]1C[C@@H]2C(=O)CCCC[C@@H]2N1S(=O)(=O)c1ccc(C(C)(C)C)cc1 (racemic) | > 200 | – | 49 | 34.4 | >5.8 | 94 | 13 | >15.4
5 | O=C1CCCC[C@@H]2[C@@H]1[C@H](c1cccc(F)c1)CN2Cc1ccccc1 (racemic) | > 50 | 63 | 83 | 11.7 | >4.2 | 97 | 1.6 | >31.8
6 | O=C1CCCC[C@H]2[C@H]1[C@@H](c1ccccc1)CN2Cc1ccccc1 (racemic) | 134 | 85 | 71 | 7.7 | 17.3 | 96 | 4.6 | 29.2
7 | CCOC(=O)[C@@H]1C[C@@H]2C(=O)CCCC[C@H]2N1S(=O)(=O)c1ccc(C)cc1 (racemic) | > 200 | – | 51 | 59.4 | 3.4 | 91 | 8.7 | 22.9
8 | Cc1ccc(S(=O)(=O)N2[C@H](C(=O)NCCc3ccccc3)C[C@@H]3C(=O)CCCC[C@@H]32)cc1 (racemic) | 153 | – | 66 | 28.1 | 5.4 | 48 | – | –
9 | C[C@]12C[C@@H](Cc3ccccc3)N(Cc3ccccc3)[C@H]1CCCC(=O)N2 (racemic) | > 50 | 60 | 87 | 18.2 | >2.7 | 95 | 11.5 | >4.3
10 | CCOC(=O)[C@H]1C[C@H]2C(=O)CCCC[C@H]2N1S(=O)(=O)c1ccc(C)cc1 (racemic) | > 200 | 77 | 89 | 7.1 | >28.2 | 84 | 6.1 | >32.8
11 | CCOC(=O)[C@@H]1C[C@@H]2NC(=O)CCCC[C@@H]2N1S(=O)(=O)c1ccc(C)cc1 (racemic) | 143 | 92 | 66 | 11.6 | 12.4 | 71 | 8.2 | 17.4
12 | CCOC(=O)[C@@H]1C[C@@H]2[C@@H](O)CCCC[C@@H]2N1S(=O)(=O)c1ccc(C)cc1 (racemic) | > 200 | – | 22 | – | – | 77 | 27.6 | 7.3
13 | O=C1CCCC[C@H]2[C@H](N1)[C@@H](c1ccccc1)CN2Cc1ccccc1 (racemic) | > 200 | 98 | 80 | 24.1 | >8.3 | 59 | 12.4 | >16.1
14 | CCOC(=O)[C@@H]1C[C@]2(C)C(=O)CCCC[C@@H]2N1S(=O)(=O)c1ccc(C)cc1 (racemic) | > 200 | – | 50 | 49.1 | 4.1 | 76 | 14.2 | 14.1
15 | CCOC(=O)[C@@H]1C[C@@H]2/C(=N/O)CCCC[C@@H]2N1S(=O)(=O)c1ccc(C)cc1 (racemic) | > 200 | – | 63 | 25.3 | 7.9 | 66 | 15.3 | 13.1
16 | O=C1CCCC[C@@H]2[C@H](C[C@H](Cc3ccccc3)N2Cc2ccccc2)N1 (racemic) | > 50 | 61 | 82 | 7.5 | >6.6 | 99 | 5.6 | >8.8
17 | CCOC(=O)[C@@H]1C[C@@H]2[C@@H](OC(C)=O)CCCC[C@@H]2N1S(=O)(=O)c1ccc(C)cc1 (racemic) | > 200 | – | 60 | 27.2 | 7.3 | 73 | 25.8 | 7.7
18 | CC(C)(C)OC(=O)N1CC[C@H]2[C@H](C(=O)C1)[C@@H](c1ccccc1)CN2Cc1ccccc1 (racemic) | > 50 | 61 | 94 | 9 | >5.5 | 99 | 4.47 | >11.2
19 | O=C1CCCC[C@@H]2[C@H]1[C@@H](c1ccccc1)CN2S(=O)(=O)c1ccccc1 (racemic) | > 200 | 84 | 78 | 16.5 | 12.1 | 88 | 11.4 | 17.6
20 | CCOC(=O)[C@@H]1C[C@@H]2C(=O)CCCC[C@@H]2N1S(=O)(=O)c1ccc(Cl)cc1 (racemic) | > 200 | – | 32 | – | – | 60 | 23.8 | 8.4
21 | CCOC(=O)[C@@H]1C[C@@H]2/C(=N/NC(N)=S)CCCC[C@@H]2N1S(=O)(=O)c1ccc(C)cc1 (racemic) | > 200 | – | 66 | 14.3 | 14 | 58 | 11.6 | 17.3
